Data taken from ChEMBL document CHEMBL1671644, “Inhibition of human immunodeficiency virus type 1 infection by the candidate microbicide dapivirine, a nonnucleoside reverse transcriptase inhibitor” (Antimicrob Agents Chemother, 2009).

Assays:
Format in all cases: functional
[1] = test system: Human immunodeficiency virus 1; experiment: Antiviral activity against HIV-1 SM026 harboring NNTRI 103N and 181C mutant infected in human MT4 cells assessed as inhibition of viral replication relative to HIV-1 3B
In short: (§1)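 MT-4 cells (3 x 10^4/well) infected with site-directed mutants or recombinant clinical isolates (200 TCID50/well) with drug, cultured 3 to 5 days. Viability read by MTT colorimetric antivirogram assay. IC50 by nonlinear regression; fold change = IC50 for the test isolate / IC50 for wild-type HIV-1 IIIB tested in parallel (mean or median).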

[2] = test system: Human immunodeficiency virus 1; experiment: Antiviral activity against HIV-1 subtype B V022809 infected in human MT4 cells assessed as inhibition of viral replication relative to HIV-1 3B; in short: as §1
[3] = test system: Human immunodeficiency virus 1; experiment: Antiviral activity against HIV-1 subtype B V022811 infected in human MT4 cells assessed as inhibition of viral replication relative to HIV-1 3B
In short: (§2)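 Recombinant clinical HIV-1 isolates (200 TCID50/well) were tested in MT-4 cells (3 x 10^4/well) over 3–5 days, with an MTT viability read-out. IC50 was fitted by nonlinear regression. Fold change is the isolate IC50 divided by the HIV-1IIIB IC50, tested in parallel.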

[4] = test system: Human immunodeficiency virus 1; experiment: Antiviral activity against HIV-1 subtype CRF02_AG V022808 infected in human MT4 cells assessed as inhibition of viral replication relative to HIV-1 3B; in short: as §1
[5] = test system: Human immunodeficiency virus 1; experiment: Antiviral activity against HIV-1 SM002 harboring NNTRI 181C mutant infected in human MT4 cells assessed as inhibition of viral replication relative to HIV-1 3B; in short: as §1
[6] = test system: Human immunodeficiency virus 1; experiment: Antiviral activity against HIV-1 subtype CRF02_AG V022825 infected in human MT4 cells assessed as inhibition of viral replication relative to HIV-1 3B; in short: as §1
[7] = test system: Human immunodeficiency virus 1; experiment: Antiviral activity against HIV-1 subtype CRF01_AE V029521 infected in human MT4 cells assessed as inhibition of viral replication relative to HIV-1 3B; in short: as §2
[8] = test system: Human immunodeficiency virus 1; experiment: Antiviral activity against HIV-1 subtype B V022810 harboring NNRTI A98S andK101R mutant infected in human MT4 cells assessed as inhibition of viral replication relative to HIV-1 3B; in short: as §1
[9] = test system: Human immunodeficiency virus 1; experiment: Antiviral activity against HIV-1 subtype CRF05_DF V022824 harboring NNRTI V106I mutant infected in human MT4 cells assessed as inhibition of viral replication relative to HIV-1 3B; in short: as §1
[10] = test system: Human immunodeficiency virus 1; experiment: Antiviral activity against HIV-1 subtype CRF05_DF V022823 infected in human MT4 cells assessed as inhibition of viral replication relative to HIV-1 3B; in short: as §1
[11] = test system: Human immunodeficiency virus 1; experiment: Antiviral activity against HIV-1 subtype B V022815 infected in human MT4 cells assessed as inhibition of viral replication relative to HIV-1 3B; in short: as §2
[12] = test system: Human immunodeficiency virus 1; experiment: Antiviral activity against HIV-1 subtype B V022807 infected in human MT4 cells assessed as inhibition of viral replication relative to HIV-1 3B; in short: as §2
[13] = test system: Human immunodeficiency virus 1; experiment: Antiviral activity against HIV-1 subtype H V029523 harboring NNRTI K101Q and V179I mutant infected in human MT4 cells assessed as inhibition of viral replication relative to HIV-1 3B; in short: as §1
[14] = test system: Human immunodeficiency virus 1; experiment: Antiviral activity against HIV-1 subtype B V022812 harboring NNRTI V179I mutant infected in human MT4 cells assessed as inhibition of viral replication relative to HIV-1 3B; in short: as §1
[15] = test system: Human immunodeficiency virus 1; experiment: Antiviral activity against HIV-1 subtype CRF01_AE V022821 infected in human MT4 cells assessed as inhibition of viral replication relative to HIV-1 3B; in short: as §2
[16] = test system: Human immunodeficiency virus 1; experiment: Antiviral activity against HIV-1 subtype C V022831 infected in human MT4 cells assessed as inhibition of viral replication relative to HIV-1 3B; in short: as §1
[17] = test system: Human immunodeficiency virus 1; experiment: Antiviral activity against HIV-1 subtype CRF05_DF V022833 harboring NNRTI V179I mutant infected in human MT4 cells assessed as inhibition of viral replication relative to HIV-1 3B; in short: as §1
[18] = test system: Human immunodeficiency virus 1; experiment: Antiviral activity against HIV-1 SM034 harboring NNTRI 188L mutant infected in human MT4 cells assessed as inhibition of viral replication relative to HIV-1 3B; in short: as §1
[19] = test system: Human immunodeficiency virus 1; experiment: Antiviral activity against HIV-1 SM024 harboring NNTRI 190A mutant infected in human MT4 cells assessed as inhibition of viral replication relative to HIV-1 3B; in short: as §1
[20] = test system: Human immunodeficiency virus 1; experiment: Antiviral activity against HIV-1 SM030 harboring NNTRI 100I mutant infected in human MT4 cells assessed as inhibition of viral replication relative to HIV-1 3B; in short: as §1
[21] = test system: Human immunodeficiency virus 1; experiment: Antiviral activity against HIV-1 subtype CRF01_AE V029525 infected in human MT4 cells assessed as inhibition of viral replication relative to HIV-1 3B; in short: as §2
[22] = test system: Human immunodeficiency virus 1; experiment: Antiviral activity against HIV-1 SM007 harboring NNTRI 103N mutant infected in human MT4 cells assessed as inhibition of viral replication relative to HIV-1 3B; in short: as §1
[23] = test system: Human immunodeficiency virus 1; experiment: Antiviral activity against HIV-1 subtype O V029524 harboring NNRTI A98G, V179E and Y181C mutant infected in human MT4 cells assessed as inhibition of viral replication relative to HIV-1 3B; in short: as §1
[24] = test system: Human immunodeficiency virus 1; experiment: Antiviral activity against HIV-1 subtype C V022816 infected in human MT4 cells assessed as inhibition of viral replication relative to HIV-1 3B; in short: as §2
[25] = test system: Human immunodeficiency virus 1; experiment: Antiviral activity against HIV-1 SM012 harboring NNTRI 108I mutant infected in human MT4 cells assessed as inhibition of viral replication relative to HIV-1 3B; in short: as §1
[26] = test system: Human immunodeficiency virus 1; experiment: Antiviral activity against HIV-1 subtype CRF02_AG V022826 infected in human MT4 cells assessed as inhibition of viral replication relative to HIV-1 3B; in short: as §1
[27] = test system: Human immunodeficiency virus 1; experiment: Antiviral activity against HIV-1 subtype B V022814 infected in human MT4 cells assessed as inhibition of viral replication relative to HIV-1 3B; in short: as §1
[28] = test system: Human immunodeficiency virus 1; experiment: Antiviral activity against HIV-1 subtype D V022818 infected in human MT4 cells assessed as inhibition of viral replication relative to HIV-1 3B; in short: as §1
[29] = test system: Human immunodeficiency virus 1; experiment: Antiviral activity against HIV-1 SM051 harboring NNTRI 100I and 103N mutant infected in human MT4 cells assessed as inhibition of viral replication relative to HIV-1 3B; in short: as §1
[30] = test system: Human immunodeficiency virus 1; experiment: Antiviral activity against HIV-1 subtype C V022829 infected in human MT4 cells assessed as inhibition of viral replication relative to HIV-1 3B; in short: as §1
[31] = test system: Human immunodeficiency virus 1; experiment: Antiviral activity against HIV-1 subtype CRF01_AE V022822 infected in human MT4 cells assessed as inhibition of viral replication relative to HIV-1 3B; in short: as §1
[32] = test system: Human immunodeficiency virus 1; experiment: Antiviral activity against HIV-1 subtype D V022832 infected in human MT4 cells assessed as inhibition of viral replication relative to HIV-1 3B; in short: as §1
[33] = test system: Human immunodeficiency virus 1; experiment: Antiviral activity against HIV-1 subtype D V022819 infected in human MT4 cells assessed as inhibition of viral replication relative to HIV-1 3B; in short: as §1
[34] = test system: Human immunodeficiency virus 1; experiment: Antiviral activity against HIV-1 subtype H V022827 harboring NNRTI V179I mutant infected in human MT4 cells assessed as inhibition of viral replication relative to HIV-1 3B; in short: as §1
[35] = test system: Human immunodeficiency virus 1; experiment: Antiviral activity against HIV-1 subtype B V022813 infected in human MT4 cells assessed as inhibition of viral replication relative to HIV-1 3B; in short: as §1
[36] = test system: Human immunodeficiency virus 1; experiment: Antiviral activity against HIV-1 SM052 harboring NNTRI 101E and 103N mutant infected in human MT4 cells assessed as inhibition of viral replication relative to HIV-1 3B; in short: as §1
[37] = test system: Human immunodeficiency virus 1; experiment: Antiviral activity against HIV-1 SM058 harboring NNTRI 227L and 106A mutant infected in human MT4 cells assessed as inhibition of viral replication relative to HIV-1 3B; in short: as §1
[38] = test system: Human immunodeficiency virus 1; experiment: Antiviral activity against HIV-1 subtype CRF02_AG V022830 infected in human MT4 cells assessed as inhibition of viral replication relative to HIV-1 3B; in short: as §1
[39] = test system: Human immunodeficiency virus 1; experiment: Antiviral activity against HIV-1 subtype H V022828 harboring NNRTI K101Q and V179I mutant infected in human MT4 cells assessed as inhibition of viral replication relative to HIV-1 3B; in short: as §1

For `CC(C)Nc1cccnc1N1CCN(C(=O)c2cc3cc(NS(C)(=O)=O)ccc3[nH]2)CC1` [DELAVIRDINE], the “Ratio IC50” value [1] was 621, the “Ratio IC50” value [2] was 2.6 and the “Ratio IC50” value [3] was 3.7. The “Ratio IC50” value [4] was 0.6, the “Ratio IC50” value [5] was 83 and the “Ratio IC50” value [6] was 1.9. The “Ratio IC50” value [7] was 4.4, the “Ratio IC50” value [8] was 2.7 and the “Ratio IC50” value [9] was 1.3. The “Ratio IC50” value [10] was 0.6, the “Ratio IC50” value [11] was 4.9 and the “Ratio IC50” value [12] was 3.6. For the same compound, the “Ratio IC50” value [13] was 2.6, the “Ratio IC50” value [14] was 6 and the “Ratio IC50” value [15] was 2.3. For the same compound, the “Ratio IC50” value [16] was 2.6, the “Ratio IC50” value [17] was 0.6 and the “Ratio IC50” value [18] was 12. For the same compound, the “Ratio IC50” value [19] was 2, the “Ratio IC50” value [20] was 215 and the “Ratio IC50” value [21] was 20. The “Ratio IC50” value [22] was 105, the “Ratio IC50” value [23] was 140 and the “Ratio IC50” value [24] was 5.3. The “Ratio IC50” value [25] was 2, the “Ratio IC50” value [26] was 1.3 and the “Ratio IC50” value [27] was 1.9. The “Ratio IC50” value [28] was 0.9, the “Ratio IC50” value [29] was 621 and the “Ratio IC50” value [30] was 2.7. The “Ratio IC50” value [31] was 2.7, the “Ratio IC50” value [32] was 1.1 and the “Ratio IC50” value [33] was 2.3. The “Ratio IC50” value [34] was 0.3, the “Ratio IC50” value [35] was 0.7 and the “Ratio IC50” value [36] was 90. The “Ratio IC50” value [37] was 10, the “Ratio IC50” value [38] was 0.9 and the “Ratio IC50” value [39] was 2.
